The values that follow come from PMC3947091 (Molecular imaging and biology : MIB : the official …, 2014).

In one assay the test system is glioblastomas. To be noted: 90 of 139 patients; white light comparison 47 (36 %) of 131 patients; cited from earlier work.
Assay [1] deals with U87-Luc tumors. Type of assay: in vivo, nude mice. The note with it: 10 μg. The method in brief: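 Male nude mice (8–10 weeks) had 1×10⁶ U87-Luc cells implanted stereotaxically (3 mm deep, 1 mm right, 2.5 mm behind bregma). Tumor take was checked by bioluminescence on day 10 (iv d-luciferin 4 mg/kg). Cy5.5-labeled test probe or scrambled control, 10 μg, given by tail vein. NIR imaging at 1, 4 and 24 h (ex 675 nm, em 695–770 nm). Mice killed at each time point (n=4); organs weighed and imaged ex vivo. Manual ROI, photons/s/cm².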

The subject of assay [2] is U251-Luc tumors. The assay can be described thus: NIR optical imaging, orthotopic U251-Luc tumors. Type of assay: in vivo, nude mice. The note with it: 24 h after tail vein injection, 10 μg. The method in brief: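 Orthotopic xenograft made with 3×10⁶ U251-Luc cells stereotaxically implanted in male nude mice (8–10 weeks; 3 mm deep, 1 mm right, 2.5 mm behind bregma). Bioluminescence check on day 10. Tail-vein injection of 10 μg Cy5.5-labeled probe (n=12). NIR imaging at 1, 4 and 24 h (ex 675 nm/30 nm bandwidth, em 695–770 nm); tissues analyzed ex vivo at 24 h. Manual ROI, photons/s/cm².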

The test system of assay [3] is U251-Luc tumors. The assay can be described thus: μPET/CT imaging with blocking experiment, orthotopic U251-Luc tumors. Type of assay: in vivo, nude mice. The method in brief: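 In orthotopic U251-Luc nude mice (n=3), ⁶⁴Cu-labeled probe (7.4 MBq, 0.5–1.0 μg) was given by tail vein, alone or with 50 μg/mouse of unlabeled probe for blocking. μPET/CT at 1 and 24 h. ROIs drawn on tumor, normal brain and a standard holding 1% of the injected dose. Tumor/normal-brain voxel intensity ratio taken from 3D ROIs, reported with SD; Student t test.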

In assay [4] the test system is U87-Luc tumors. The assay can be described thus: μPET/CT imaging, orthotopic U87-Luc tumors. Type of assay: in vivo, nude mice. To be noted: 1 and 24 h after tail vein injection, 7.4 MBq. The gist of the method: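 Orthotopic U87-Luc nude mice (n=4; 1×10⁶ cells implanted stereotaxically) received ⁶⁴Cu-labeled probe, 7.4 MBq (200 μCi, 0.5–1.0 μg), by tail vein. μPET/CT imaging at 1 and 24 h. Mean activities computed within ROIs drawn on tumor and normal brain, with a 1%-injected-dose standard placed beside the animal.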

Assay [5] has as its system U87-Luc tumors (EphB4, CD31 staining). The assay can be described thus: Fluorescence microscopy of excised brain sections, U87-Luc tumors. The note with it: EphB4 expression only in tumor microvessels. Type of assay: in vivo, nude mice. The method in brief: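 Brains with implanted tumor excised from probe-injected nude mice after μPET/CT, snap-frozen, cut at 4 μm. Sections fixed in 4% paraformaldehyde 20 min RT, blocked in 10% goat serum 30 min, and incubated overnight at 4 °C with rabbit anti-human EphB4 (1:100) and rat anti-mouse CD31 (1:50). Alexa 488/594 secondaries (1:500), DAPI counterstain, fluorescence microscopy.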

* marks the point of attachment. DOTA = O=C(O)CN1CCN(CC(=O)O)CCN(CC(=O)*)CCN(CC(=O)O)CC1; Cy5.5 = Cy5.5 near-infrared fluorescence dye

On to `NCC(=O)CCC(=O)O` [5-aminolevulinic acid], for which the “Patients with completely resected glioblastoma” value with glioblastomas is 65%.

Take “Cy5.5-TNYL-RAWK-DOTA: TNYL-RAW with Cy5.5 at the N-terminus and DOTA at the C-terminus ({Cy5.5}-TNYLFSPNGPIARAWK(DOTA)-NH2)”: the “Brain tumor uptake clearly shown in NIR fluorescence imaging” value with U87-Luc tumors [1] (U87-Luc tumors, 1, 4 and 24 h after intravenous injection) is recorded as “clearly shown”. The “Cy5.5 NIR fluorescence visualization of tumor in mouse brain” value in the assay on U87-Luc tumors [1] (U87-Luc, 24 h after tail vein injection) is “clearly visualized”; in the assay with U251-Luc tumors [2], “clearly visualized”.

Turning to “Cy5.5-TNYL-RAWK-^64Cu-DOTA: ^64Cu-labeled Cy5.5-TNYL-RAWK-DOTA, dual-labeled PET/optical probe ({Cy5.5}-TNYLFSPNGPIARAWK(DOTA)-NH2; also: DOTA holds 64Cu)”, in the assay on U251-Luc tumors [3] (1 and 24 h, coinjected cold Cy5.5-TNYL-RAWK-DOTA 50 μg/mouse), the “μPET/CT visualization of tumors, with cold peptide” value was “barely discernible”. In addition, the “μPET/CT visualization of tumors, absence of cold peptide” value with U251-Luc tumors [3] (1 and 24 h after radiotracer injection, 7.4 MBq) is “clearly visualized”. In addition, the “μPET/CT visualization of tumors” value in the assay on U87-Luc tumors [4] is “clearly visualized”. Further, the “Binding site in tumor sections (Cy5.5 signal colocalization)” value in assay [5] is given as “bound only to the tumor microvessels”.
